In ChEMBL document CHEMBL1125363, “Novel piperidine sigma receptor ligands as potential antipsychotic drugs” (J Med Chem, 1992):

How the values were obtained:
[1] = target: T1, Serotonin 2 (5-HT2) receptor (Mus musculus, UniProt Q02152+P34968+P35363); assay: In vitro binding affinity for serotonin 5-hydroxytryptamine (5-HT) 2 receptors; type: protein assay
D(2) dopamine receptor [2] = target: T2, D(2) dopamine receptor (Mus musculus, UniProt P61168); assay: In vitro binding affinity towards dopamine receptor D2
T2 sequence (P61168 whole entry): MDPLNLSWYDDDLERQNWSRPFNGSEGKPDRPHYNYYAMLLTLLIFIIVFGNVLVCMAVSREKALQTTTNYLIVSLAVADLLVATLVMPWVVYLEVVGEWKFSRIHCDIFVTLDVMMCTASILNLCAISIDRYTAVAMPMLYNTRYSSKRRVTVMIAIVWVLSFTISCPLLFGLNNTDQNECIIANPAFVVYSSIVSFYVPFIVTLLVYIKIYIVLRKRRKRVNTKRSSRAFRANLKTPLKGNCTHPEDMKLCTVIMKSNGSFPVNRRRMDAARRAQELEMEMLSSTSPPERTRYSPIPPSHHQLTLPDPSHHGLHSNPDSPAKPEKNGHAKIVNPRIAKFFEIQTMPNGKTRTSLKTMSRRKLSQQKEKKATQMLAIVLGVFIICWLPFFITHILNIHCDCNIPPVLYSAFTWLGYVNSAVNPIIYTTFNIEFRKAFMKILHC

Mus musculus [3] = organism: Mus musculus; assay: Oral potency tested using apomorphine induced climbing test; type: functional
Rattus norvegicus [4] = organism: Rattus norvegicus; assay: Oral potency tested using 5HTP induced head twitch test; type: functional
[5] = target: Sigma non-opioid intracellular receptor 1 (Mus musculus, UniProt O55242); assay: In vitro binding affinity for the mouse sigma opioid receptor
Sequence of Sigma non-opioid intracellular receptor 1 (O55242 whole entry): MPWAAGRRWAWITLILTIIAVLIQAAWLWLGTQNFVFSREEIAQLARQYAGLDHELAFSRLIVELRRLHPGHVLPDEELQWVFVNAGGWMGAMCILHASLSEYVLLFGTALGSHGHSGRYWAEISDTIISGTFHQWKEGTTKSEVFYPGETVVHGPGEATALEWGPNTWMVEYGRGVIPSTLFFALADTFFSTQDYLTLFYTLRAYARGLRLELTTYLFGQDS

[6] = (§1) Oral potency by using Anti aggression test; type: functional
In short: (§2)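 Mice were held in prolonged isolation, then exposed to intruders. The aggressive response was scored after oral dosing of the test compound. Potency is the ED50 in mg/kg po.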

Mus musculus [7] = organism: Mus musculus; assay: Oral potency tested by using anti-mescaline test; type: functional
In short: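 Mice; mescaline was given to evoke hallucinogen-type behaviour, and the test compound was dosed orally to antagonise it. Potency is the ED50 in mg/kg po. Some ED50s are the average of three measurements.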

[8] = target: T1, Serotonin 2 (5-HT2) receptor; assay: The compound was tested in vitro for its binding affinity towards 5-hydroxytryptamine 2 receptor; type: protein assay
D(2) dopamine receptor [9] = target: T2, D(2) dopamine receptor; assay: The compound was tested in vitro for its binding affinity towards Dopamine receptor D2
Mus musculus [10] = organism: Mus musculus; assay: as §1; type: functional; in short: as §2
D(1A) dopamine receptor = D(1A) dopamine receptor (Mus musculus, UniProt Q61616); assay: The compound was tested in vitro for its binding affinity towards dopamine receptor D1
Sequence of D(1A) dopamine receptor (Q61616 whole entry): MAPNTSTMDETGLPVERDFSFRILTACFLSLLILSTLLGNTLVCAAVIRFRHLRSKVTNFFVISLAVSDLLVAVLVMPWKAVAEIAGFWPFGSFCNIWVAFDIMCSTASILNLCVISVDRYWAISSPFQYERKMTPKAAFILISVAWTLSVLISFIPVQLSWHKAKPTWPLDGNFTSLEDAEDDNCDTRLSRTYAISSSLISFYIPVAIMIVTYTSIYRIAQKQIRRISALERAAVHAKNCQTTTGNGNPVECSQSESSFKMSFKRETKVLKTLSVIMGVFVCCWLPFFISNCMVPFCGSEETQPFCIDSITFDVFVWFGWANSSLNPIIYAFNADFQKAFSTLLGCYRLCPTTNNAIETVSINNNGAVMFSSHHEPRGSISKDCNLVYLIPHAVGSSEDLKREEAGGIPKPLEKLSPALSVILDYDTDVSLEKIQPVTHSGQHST

Rattus norvegicus [11] = organism: Rattus norvegicus; assay: The compound was tested for blocking the rotation induced by (+)-SKF 10047 in brain-lesioned rats.; type: functional
In short: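 Rats with brain lesions were challenged with (+)-SKF 10047 to induce rotation. The test compound was given orally to block rotation. Reported as the ED50 in mg/kg po.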

Mus musculus [12] = organism: Mus musculus; assay: Oral potency by using Anti aggression test

| SMILES | Ki [1] [nM] | IC50 (D(2) dopamine receptor [2]) [nM] | ED50 (Mus musculus [3]) [mg/kg] | ED50 (Rattus norvegicus [4]) [mg/kg] | Ki [5] [nM] | ED50 [6] [mg/kg] | ED50 (Mus musculus [7]) [mg/kg] | Ki [8] [nM] | IC50 (D(2) dopamine receptor [9]) [nM] | ED50 (Mus musculus [10]) [mg/kg] | Ki (D(1A) dopamine receptor) [µM] | ED50 (Rattus norvegicus [11]) [mg/kg] | ED50 (Mus musculus [12]) [mg/kg] |
| --- | --- | --- | --- | --- | --- | --- | --- | --- | --- | --- | --- | --- | --- |
| O.O=[N+]([O-])c1ccc(OCC2CCN(CC3CC3)CC2)cc1 | 215 | > 10000 | > 30 | > 10 | 13 | 1.4 | 0.85 | – | – | – | – | – | – |
| O=C(CC1CCN(Cc2ccc(F)cc2)CC1)c1ccc(F)cc1 | 26 | 608 | < 10 | < 10 | 3 | 4.5 | 4.5 | – | – | – | – | – | – |
| Fc1ccc(SCC2CCN(CCC3CC3)CC2)cc1 | – | – | – | – | 5 | – | > 10 | 53 | 1700 | – | – | – | – |
| CC(C)(C)c1ccc(OCC2CCN(CC3CC3)CC2)cc1 | > 1000 | 3150 | > 30 | – | 14 | – | < 30 | – | – | > 30 | – | – | – |
| N#Cc1ccc(C(=O)CC2CCN(CC3CC3)CC2)cc1.O=C(O)/C=C/C(=O)O | > 10000 | > 10000 | > 90 | 22.3 | 11 | 0.44 | 0.8 | – | – | – | > 10 | 5.3 | – |
| O.c1ccc(-c2ccc(OCC3CCN(CC4CC4)CC3)cc2)cc1 | > 10000 | > 10000 | > 30 | > 30 | 12 | 30 | 7.5 | – | – | – | – | – | – |
| Fc1ccc(OCC2CCN(CC3CC3)CC2)cc1 | 9 | 381 | > 30 | 10 | 2 | 12 | 2.9 | – | – | – | – | – | – |
| O.O=C(CC1CCN(Cc2ccccc2)CC1)c1ccc(F)cc1.O=C(O)/C=C\C(=O)O | 20 | 1550 | 18 | 2.8 | 1 | – | 4.8 | – | – | 8.6 | – | – | – |
| Cl.Clc1ccc(OCC2CCN(CC3CC3)CC2)cc1 | 40 | > 10000 | > 30 | 27 | 4 | 26 | 4.4 | – | – | – | – | – | – |
| Br.O=C(CC1CCN(CC2CC2)CC1)c1ccc(F)cc1 | 15 | – | 15 | 1.8 | 10 | – | 0.35 | – | – | – | – | 2.4 | 1.9 |
| Cl.O.O=C(CC1CCN(CC2CC2)CC1)c1ccc(C(F)(F)F)cc1 | 278 | > 10000 | > 30 | – | 45 | – | 6.6 | – | – | – | – | – | > 30 |
| Br.O=C(CC1CCN(CC2CC2)CC1)c1ccc(-c2ccccc2)cc1 | 547 | 1720 | > 30 | 10 | 51 | – | 4.7 | – | – | – | – | – | 8.4 |
| Br.O=C(CC1CCN(CC2CC2)CC1)c1ccc(Cl)cc1 | 495 | 2000 | > 30 | 30 | 8 | – | 0.46 | – | – | – | – | – | 14 |
| Cl.OC(CC1CCN(Cc2ccccc2)CC1)c1ccc(F)cc1 (configuration not stated) | 323 | 5660 | > 30 | 6.8 | 8 | 32 | 5 | – | – | – | – | – | – |
| OC(CCCN1CCN(c2ncc(F)cn2)CC1)c1ccc(F)cc1 (configuration not stated) [BMY-14802] | 410 | 2430 | > 90 | 2.3 | 174 | – | 6 | – | – | – | – | – | 45 |
| C[C@@H]1CN(CCCn2c3ccccc3c3ccccc32)C[C@H](C)N1 [RIMCAZOLE] | 2842 | – | > 90 | – | 820 | – | 22 | – | – | – | – | – | 48 |
